An excerpt weighted towards active compounds, which were near 2.2% of everything screened.
Hck Nef HTS: human Hck-Nef kinase inhibition. Recombinant Hck-YEEI plus Nef, Z-Lyte FRET kinase assay. P08631. 0.68% of 220,000 active. inhibition, % at 20 µM;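 active = Hck-Nef kinase inhibition above about 50%, limit read from the data; inactive = inhibition below that limit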
Runt-SMMHC FRET: Runt domain-CBFb-SMMHC interaction inhibition | Q01196+Q13951 | inhibition, % at 20 µM | AID 1434 | 0.74% of 220,000 active | Cerulean-Runt/Venus-CBFb-SMMHC FRET ratio 530/480, 1 h;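 active = mean inhibition across duplicate retests at 20 µM reaching about 50%, limit read from the data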;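 also: inhibitors lower the FRET ratio by blocking Runt binding to CBFb-SMMHC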
Runt-CBFb FRET: inhibitors of human RUNX1 Runt domain binding to CBFb | inhibition, % at 20 µM | 0.46% of 220,000 active | Cerulean-Runt/Venus-CBFb FRET ratio 530/480, 1 h | Q01196+Q13951;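 active = inhibition over about 50% at 20 µM in the single-dose screen, limit read from the data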
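Reagent – Venus-CBFb binding partner, 100 nM · Assay system – Cerulean-tagged RUNX1 Runt domain (FRET donor) fusion protein · Input – 100 nM per protein · Incubation – two 1 h room-temperature incubations shielded from light · Measured by – FRET fluorescence · Medium – Tris buffer pH 7.5 with salts and BSA · Benchmarks – unlabeled CBFb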
14-3-3 Bad PPI: disrupts binding of bovine 14-3-3 zeta to phospho-Bad peptide. 0.71% of 220,000 active. AID 781. P63103. inhibition, % at 21.7 µM. TR-FRET 14-3-3zeta/Dy647-pBad peptide displacement, 1 h;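 active = inhibition above about 70%, limit read from the data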
Tb hexokinase: blocks Trypanosoma brucei hexokinase 1 activity | AID 1430 | 0.11% of 220,000 active | inhibition, % at 10 µM | recombinant TbHK1, G6PDH-coupled NADH A340;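 active = inhibition of 50% or more in the single-dose primary screen; inactive = inhibition below 50%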
RanGTP-Impb inh: inhibitors of RanGTP-importin-beta interaction, primary screen, biochemical, FRET, CFP-Ran, YFP-importin-beta, homogeneous; cell-free CFP-Ran/YFP-importin-beta FRET ratio; inhibition, % (concentration not given with the values); 1.1% of 300,000 active; AID 2216;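 active = more than half of the replicate wells show a fall in the fluorescence ratio signal beyond about 16%, limit read from the data, passing the limit was not always enough; inconclusive = exactly half of the replicate wells pass the set limit; inactive = fewer than half of replicates pass the limit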
Large screens that a line does not name were inactive; [ ] = another dose, or the depositor's remark.

Cc1ccc(Cn2nnc3c(=O)n(CC(=O)NCc4ccccc4)cnc32)cc1	none (no result: RanGTP-Impb inh)
Cc1ccc([N+](=O)[O-])cc1-c1ccc(/C=N/NC(=O)c2cc3c(ccc4ccccc43)o2)o1	14-3-3 Bad PPI 85.3[fluorescence artefact?]
Cc1ccc(N(C(=O)c2snc(C(N)=O)c2N)C(C(=O)NC2CCCC2)c2ccc(C)o2)cc1 (stereo not given)	none (no result: Hck Nef HTS, Runt-SMMHC FRET, Runt-CBFb FRET, 14-3-3 Bad PPI, Tb hexokinase)
CCOc1ccccc1CN(CCc1ccc2c(c1)OCO2)Cc1ccccn1	14-3-3 Bad PPI 72
COc1cccc(-n2nnc3c(=O)n(CC(=O)Nc4cc(C)on4)cnc32)c1	none
CC(C)(C)C(=O)CN1C2=NCCCN2c2ccccc21	none (no result: Hck Nef HTS, Runt-SMMHC FRET, Runt-CBFb FRET, 14-3-3 Bad PPI, Tb hexokinase)
COC(=O)c1ccccc1NC(=O)COC(=O)c1ccc(C)c(NC(=O)c2ccco2)c1	14-3-3 Bad PPI 89[fluorescence artefact?]
CCOc1ccccc1C(=O)NC(C(=O)Nc1cccc(S(N)(=O)=O)c1)C(C)C (stereo not given)	none
O=C(CCCc1nc2ccccc2s1)NC(c1ccccc1)c1ccccc1	none
CCOC(=O)c1ccc(Nc2nc(C)nc3c2nnn3Cc2ccccc2)cc1	none (no result: Hck Nef HTS, Runt-SMMHC FRET, Runt-CBFb FRET, 14-3-3 Bad PPI, Tb hexokinase)
O=S1(=O)Cc2cc3ccccc3cc2C1	none
FC(F)(F)c1ccc(C2[C@H]3CN(Cc4cccnc4)[C@H](c4ccccc4)C34CC2(c2ccccc2)C4)cc1 (stereo not given in full)	none
CCc1ccc(CNC(=O)CN2C(=O)COc3ccccc32)cc1	none
CCc1cccc(C)c1NC(=O)CC1Oc2ccc(C)cc2NC1=O (stereo not given)	none (no result: Hck Nef HTS, Runt-SMMHC FRET, Runt-CBFb FRET, 14-3-3 Bad PPI, Tb hexokinase)
Cc1c2c(n3c(nc4ccccc43)c1C#N)N(CCN1CCOCC1)CC2	Hck Nef HTS 76, RanGTP-Impb inh 112 (no result: Runt-SMMHC FRET, Runt-CBFb FRET)
Oc1csc(Cc2nc(-c3ccccc3F)cs2)n1	RanGTP-Impb inh 21
CC1CCCC(NC(=O)CCNC(=O)c2ccccc2Cl)C1C (stereo not given)	none (no result: Hck Nef HTS, Runt-SMMHC FRET, Runt-CBFb FRET, 14-3-3 Bad PPI, Tb hexokinase)
Oc1cc2c(cc1O)C1c3ccc(O)c(O)c3OCC1(O)C2 (stereo not given)	Runt-SMMHC FRET 58.6, Runt-CBFb FRET 62.9 (no result: RanGTP-Impb inh)
COc1cc(S(=O)(=O)NCCCN2CCOCC2)ccc1-n1cnnn1	14-3-3 Bad PPI 70
O=c1[nH]c(-c2ccccc2)c(-c2ccccc2)nc1[N+](=O)[O-]	none (no result: Hck Nef HTS, Runt-SMMHC FRET, Runt-CBFb FRET, 14-3-3 Bad PPI, Tb hexokinase)
N#CC(C(=O)OC1CCCCC1)c1nc2ccccc2nc1N1CCCCC1 (stereo not given)	RanGTP-Impb inh 17
N#CC(C#N)=C/C=C(\Nc1ccc(Cl)cc1)c1ccc(Cl)cc1	RanGTP-Impb inh 66
CCCc1n[nH]c2c1C(=O)C(C(=O)OC)C(C)(C)C2 (stereo not given)	none
O=C(NC1CCCC1)c1cc2nc(-c3ccco3)cc(C(F)(F)F)n2n1	none (no result: Hck Nef HTS, Runt-SMMHC FRET, Runt-CBFb FRET, 14-3-3 Bad PPI, Tb hexokinase)
CC(C)(C)c1ccc(/C=C/C(=O)N2CCOCC2)cc1	none
COC(=O)c1cc(S(=O)(=O)N2CCN(c3ccccc3)CC2)c[nH]1	RanGTP-Impb inh 29 (no result: Hck Nef HTS, Runt-SMMHC FRET, Runt-CBFb FRET, 14-3-3 Bad PPI, Tb hexokinase)
COc1ccccc1NC(=O)CCCN1C(=O)C2CC=CCC2C1=O (stereo not given)	none (no result: Hck Nef HTS, Runt-SMMHC FRET, Runt-CBFb FRET, 14-3-3 Bad PPI, Tb hexokinase)
O=Cc1ccc(O)c2ncccc12	Runt-SMMHC FRET 74
Cc1[nH]c2ccccc2c1/C=C/c1nc2ccccc2c(=O)[nH]1	14-3-3 Bad PPI 82.0, RanGTP-Impb inh 33.5
Fc1cccc(CN2CCCCCCC2)c1	14-3-3 Bad PPI 78.3
CCn1c(/C=C/c2c(C)[nH]c3ccccc23)nc2ccccc2c1=O	Runt-SMMHC FRET 59.0
CCN(CC)c1ccc2cc(C#N)c(=O)oc2c1	Runt-SMMHC FRET 92, Runt-CBFb FRET 82, RanGTP-Impb inh 115
CN(C)c1ccc(-c2ccc3c(=O)c4ccccc4n(C)c3c2)cn1	RanGTP-Impb inh 19 (no result: Hck Nef HTS, Runt-SMMHC FRET, Runt-CBFb FRET, 14-3-3 Bad PPI, Tb hexokinase)
CCOc1ccc(NC(=O)COc2ccc(C(=O)NCCc3ccccc3)cc2)cc1	14-3-3 Bad PPI 72[fluorescence artefact?]
C=C(C)Cc1c(C)c(C#N)c2nc3ccccc3n2c1N1CCCCC1	RanGTP-Impb inh 29
CC(C)OCCCn1c(=NC(=O)c2ccncc2)c(C#N)cc2c(=O)n3ccccc3nc21	Hck Nef HTS 109, RanGTP-Impb inh 57
CC1CCC(C(C)C)C(OC(=O)Cn2c(-c3ccc(Br)cc3)[n+](C)c3ccccc32)C1 (stereo not given)	none

Bioassay records deposited in PubChem BioAssay by several laboratories.
